Experiments:
[1] = biological target: T1, Myeloperoxidase (Homo sapiens, UniProt P05164); experiment: Inhibition of human recombinant MPO-mediated taurine chlorination after 5 mins by microplate assay; assay type: single protein
T1 sequence (P05164 whole entry): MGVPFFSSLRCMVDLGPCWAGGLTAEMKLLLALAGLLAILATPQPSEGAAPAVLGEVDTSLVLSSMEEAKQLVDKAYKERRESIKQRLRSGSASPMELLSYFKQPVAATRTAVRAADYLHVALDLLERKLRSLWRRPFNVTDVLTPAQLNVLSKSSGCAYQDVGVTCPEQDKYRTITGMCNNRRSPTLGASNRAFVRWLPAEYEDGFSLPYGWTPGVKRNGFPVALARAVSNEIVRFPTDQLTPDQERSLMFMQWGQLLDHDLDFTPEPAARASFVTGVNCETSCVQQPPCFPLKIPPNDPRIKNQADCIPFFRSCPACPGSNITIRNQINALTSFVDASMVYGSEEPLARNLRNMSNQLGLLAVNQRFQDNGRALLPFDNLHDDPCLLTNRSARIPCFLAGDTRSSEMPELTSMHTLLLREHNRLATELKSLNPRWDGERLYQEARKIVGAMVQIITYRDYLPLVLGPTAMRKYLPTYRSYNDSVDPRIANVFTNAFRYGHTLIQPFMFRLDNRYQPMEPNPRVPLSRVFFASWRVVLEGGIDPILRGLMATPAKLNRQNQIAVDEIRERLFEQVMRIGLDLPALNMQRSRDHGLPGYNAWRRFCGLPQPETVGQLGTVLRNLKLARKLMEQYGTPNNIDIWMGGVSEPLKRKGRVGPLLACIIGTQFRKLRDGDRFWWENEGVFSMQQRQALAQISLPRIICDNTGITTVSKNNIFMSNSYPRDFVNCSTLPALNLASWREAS
Procedure, shortened: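 Recombinant MPO (40 nM) in 10 mM phosphate pH 7.4 with 300 mM NaCl and 15 mM taurine, inhibitor up to 20 µM, 37 °C. Started with H2O2 (100 µM), stopped after 5 min with catalase. Taurine chloramine measured with thionitrobenzoic acid at 412 nm. IC50 taken from the absorbance–concentration curve; no H2O2 set as 100% inhibition, no inhibitor as 0%.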

[2] = biological target: Sodium-dependent serotonin transporter (Homo sapiens, UniProt P31645); experiment: Inhibition of serotonin reuptake at human SERT expressed in HEK293 cells coexpressing macrophage scavenger receptor; assay type: cell-based
Chain of Sodium-dependent serotonin transporter (P31645 whole entry): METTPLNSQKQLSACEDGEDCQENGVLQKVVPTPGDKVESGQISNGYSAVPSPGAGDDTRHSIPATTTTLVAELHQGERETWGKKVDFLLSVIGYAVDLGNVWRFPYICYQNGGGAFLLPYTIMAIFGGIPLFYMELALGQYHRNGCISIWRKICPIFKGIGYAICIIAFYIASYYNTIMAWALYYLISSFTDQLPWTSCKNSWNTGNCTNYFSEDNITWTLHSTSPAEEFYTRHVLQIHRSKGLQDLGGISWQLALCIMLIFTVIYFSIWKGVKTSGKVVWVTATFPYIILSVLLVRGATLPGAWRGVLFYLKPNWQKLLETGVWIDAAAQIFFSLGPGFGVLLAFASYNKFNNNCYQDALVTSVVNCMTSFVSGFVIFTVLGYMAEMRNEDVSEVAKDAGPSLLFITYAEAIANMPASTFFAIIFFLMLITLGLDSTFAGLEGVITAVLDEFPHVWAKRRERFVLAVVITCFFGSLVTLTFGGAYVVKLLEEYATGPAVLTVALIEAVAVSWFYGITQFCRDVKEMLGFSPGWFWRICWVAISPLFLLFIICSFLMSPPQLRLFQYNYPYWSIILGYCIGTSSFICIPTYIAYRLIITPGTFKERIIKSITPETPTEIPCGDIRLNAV
Procedure, shortened: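 HEK-293 MSR cells grown in DMEM with 10% FCS, penicillin/streptomycin and 6 µg/mL Geneticin at 37 °C and 5% CO2. Cells transfected with a pcDNA3.1 human SERT plasmid and assayed for [3H]5-HT uptake.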

[3] = biological target: T1, Myeloperoxidase; experiment: Inhibition of human recombinant MPO-mediated LDL oxidation after 5 mins by ELISA
Procedure, shortened: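 Recombinant MPO (1 µg/mL) with human plasma LDL (1000 µg/mL; ultracentrifuged fraction 1.019–1.067 g/mL, desalted in PBS) in PBS pH 7.2 with 4 mM HCl and test compound at several concentrations. Reaction started with 100 µM H2O2 at 37 °C and stopped after 5 min on ice. Oxidized LDL read by ELISA: 200 ng/well LDL coated, Mab AG9 antibody, alkaline phosphatase anti-mouse IgG, p-nitrophenyl phosphate, A405 corrected at 655 nm.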

[4] = species on record: Homo sapiens; experiment: Selectivity ratio of Ki for human SERT to IC50 for human recombinant MPO-mediated LDL oxidation
Procedure, shortened: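 Ratio of two measured values. Recombinant human MPO (1 µg/mL) oxidised LDL (1000 µg/mL) in PBS pH 7.2 with 4 mM HCl and 100 µM H2O2 at 37 °C for 5 min. Oxidised LDL was detected by ELISA with Mab AG9 at 405 nm to give the IC50. hSERT was transiently expressed in HEK-293 MSR cells and assayed by [3H]5-HT uptake.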

[5] = system: Rattus norvegicus; experiment: Toxicity in Wistar Han rat assessed as prostarted posture at 100 mg/kg, ip after 24 hrs; assay type: organism-based; set-up: dose 100 mg/kg, route intraperitoneal; settings: in vivo
Procedure, shortened: (§1)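 Male Wistar Han rats (~285 g), 3 per group, given one i.p. dose in 2 ml alcohol/water 1:3 (v/v); vehicle-only controls. Doses were 10 or 100 mg/kg, or 1, 10 or 100 mg/kg, depending on the compound. Clinical signs recorded daily. Rats killed by exsanguination after 4 days, with gross organ examination at necropsy.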

[6] = system: Rattus norvegicus; experiment: Toxicity in Wistar Han rat assessed as macroscopic muscle lesions at 1 to 100 mg/kg, ip by necropsic analysis; assay type: organism-based, Muscle tissue; set-up: dose 1-100 mg/kg, route intraperitoneal; settings: in vivo
Procedure, shortened: (§2)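 Male Wistar Han rats (~285 g), 3 per group, received a single i.p. dose of 1, 10 or 100 mg/kg in alcohol/water 1:3 (v/v), with vehicle controls. Clinical signs were recorded daily. After 4 days, rats were killed by exsanguination, and liver, kidney, heart and muscle were examined grossly at necropsy.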

[7] = system: Rattus norvegicus; experiment: Toxicity in Wistar Han rat assessed as mortality at 1 to 100 mg/kg, ip; assay type: organism-based; set-up: dose 1-100 mg/kg, route intraperitoneal; settings: in vivo
[8] = system: Rattus norvegicus; experiment: Toxicity in Wistar Han rat assessed as macroscopic kidney lesions at 1 to 100 mg/kg, ip by necropsic analysis; assay type: organism-based; set-up: dose 1-100 mg/kg, route intraperitoneal; settings: in vivo; procedure, shortened: as §2
[9] = system: Rattus norvegicus; experiment: Toxicity in Wistar Han rat assessed as macroscopic heart lesions at 1 to 100 mg/kg, ip by necropsic analysis; assay type: organism-based; set-up: dose 1-100 mg/kg, route intraperitoneal; settings: in vivo; procedure, shortened: as §2
[10] = system: Rattus norvegicus; experiment: Toxicity in Wistar Han rat assessed as macroscopic liver lesions at 1 to 100 mg/kg, ip by necropsic analysis; assay type: organism-based; set-up: dose 1-100 mg/kg, route intraperitoneal; settings: in vivo; procedure, shortened: as §2
[11] = system: Rattus norvegicus; experiment: Toxicity in Wistar Han rat at 1 to 10 mg/kg, ip; assay type: organism-based; set-up: dose 1-10 mg/kg, route intraperitoneal; settings: in vivo
Procedure, shortened: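 Male Wistar Han rats (~285 g), 3 per group, received a single i.p. injection of 1 or 10 mg/kg in alcohol/water 1:3 (v/v), with vehicle controls. Physical and clinical signs were recorded daily for 4 days, followed by exsanguination and gross necropsy.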

[12] = system: Rattus norvegicus; experiment: Toxicity in Wistar Han rat assessed as occurrence of piloerection at 100 mg/kg, ip after 24 hrs; assay type: organism-based; set-up: dose 100 mg/kg, route intraperitoneal; settings: in vivo; procedure, shortened: as §1
[13] = system: Rattus norvegicus; experiment: Toxicity in Wistar Han rat assessed as occurrence of piloerection at 100 mg/kg, ip after 48 hrs; assay type: organism-based; set-up: dose 100 mg/kg, route intraperitoneal; settings: in vivo; procedure, shortened: as §1
[14] = system: Rattus norvegicus; experiment: Toxicity in Wistar Han rat assessed as occurrence of macroscopic liver lesions at 100 mg/kg, ip by necropsic analysis; assay type: organism-based; set-up: dose 100 mg/kg, route intraperitoneal; settings: in vivo; procedure, shortened: as §1
[15] = system: Rattus norvegicus; experiment: Toxicity in Wistar Han rat assessed as paralysis of hind limbs at 100 mg/kg, ip after 48 hrs; assay type: organism-based, Hindlimb; set-up: dose 100 mg/kg, route intraperitoneal; settings: in vivo; procedure, shortened: as §1
[16] = system: Rattus norvegicus; experiment: Toxicity in Wistar Han rat at 10 mg/kg, ip; assay type: organism-based; set-up: dose 10 mg/kg, route intraperitoneal; settings: in vivo; procedure, shortened: as §1
[17] = system: Rattus norvegicus; experiment: Toxicity in Wistar Han rat assessed as mortality at 10 to 100 mg/kg, ip after 4 days; assay type: organism-based; set-up: dose 10-100 mg/kg, route intraperitoneal; settings: in vivo, 96 h

NCCSCCCc1c[nH]c2c(F)cccc12
IC50 ([1]; read-out: IC50): > 0.1 µM | Ki ([2]; read-out: Ki): 0.539 µM | IC50 ([3]; read-out: IC50): > 0.1 µM

N#CCCCc1c[nH]c2ccc(C(=O)O)cc12
IC50 [1]: Not Active | Ki ([2]; hek293): Not Active | IC50 [3]: Not Active

NCCCc1c[nH]c2ccc(C(=O)O)cc12
IC50 [1]: Not Active | Ki ([2]; hek293): Not Active | IC50 [3]: Not Active

NC(=O)CCCCc1c[nH]c2c(F)cccc12
IC50 ([1]; read-out: IC50): 0.034 µM | IC50 ([3]; read-out: IC50): 0.044 µM

N#CSCCCc1c[nH]c2ccc(F)cc12
Ratio [4]: 42

NC(=O)CCCc1c[nH]c2ccc(F)cc12
Activity [5]: Toxic | Activity [6]: Non-toxic | Activity [7]: Non-toxic | Activity [8]: Non-toxic | IC50 ([1]; read-out: IC50): 0.018 µM | Activity [9]: Non-toxic | Activity [10]: Non-toxic | Activity [11]: Non-toxic | Ratio [4]: 35 | Activity [12]: Toxic

NCC(N)CCc1c[nH]c2ccc(F)cc12 (stereo not given)
IC50 ([1]; read-out: IC50): 0.06 µM | Ki ([2]; read-out: Ki): 0.012 µM | Ratio [4]: 0.2 | IC50 ([3]; read-out: IC50): 0.026 µM

NCCc1c[nH]c2ccc(O)cc12 [SEROTONIN]
IC50 [1]: Not Active

NCCSCCCc1c[nH]c2ccc(F)cc12
IC50 ([1]; read-out: IC50): 0.035 µM | Ki ([2]; read-out: Ki): 0.0009 µM | Ratio [4]: 0.02

NC(=O)CCc1c[nH]c2ccc(F)cc12
IC50 ([1]; read-out: IC50): 0.132 µM | IC50 ([3]; read-out: IC50): 0.034 µM

CCN(CCc1c[nH]c2ccc(F)cc12)S(C)(=O)=O
Ratio [4]: 12

Fc1ccc2[nH]cc(CCCN3CCN(c4ccccc4)CC3)c2c1
IC50 ([1]; read-out: IC50): 0.022 µM | Ki ([2]; read-out: Ki): 0.036 µM | Ratio [4]: 1.6 | IC50 ([3]; read-out: IC50): 0.06 µM

CCCc1c[nH]c2ccc(F)cc12
IC50 ([1]; read-out: IC50): > 0.1 µM | Ki ([2]; hek293): Not Active | IC50 ([3]; read-out: IC50): > 0.1 µM

OCCNCCc1c[nH]c2ccc(F)cc12
IC50 ([1]; read-out: IC50): 0.01 µM | Ki ([2]; read-out: Ki): 0.01 µM | Ratio [4]: 1 | IC50 ([3]; read-out: IC50): 0.031 µM

CCNC(=O)CCCc1c[nH]c2ccc(F)cc12
IC50 ([1]; read-out: IC50): 0.182 µM | IC50 ([3]; read-out: IC50): 0.243 µM

NCCSCCc1c[nH]c2c(F)cccc12
Activity [13]: Toxic | Activity [14]: Toxic | Activity [15]: Toxic | Ki ([2]; read-out: Ki): 0.024 µM | Activity [16]: Non-toxic | Ratio [4]: 8 | Activity [17]: Non-toxic

N#CCCCc1c[nH]c2ccc(F)cc12
IC50 ([1]; read-out: IC50): 0.063 µM | Ki ([2]; read-out: Ki): 0.184 µM | Ratio [4]: 2.9 | IC50 ([3]; read-out: IC50): 0.072 µM

NCCCCc1c[nH]c2c(F)cccc12
Ki ([2]; read-out: Ki): 0.008 µM | Ratio [4]: 1.3

CCSCCc1c[nH]c2ccc(F)cc12
IC50 ([1]; read-out: IC50): > 0.1 µM | Ki ([2]; hek293): Not Active | IC50 ([3]; read-out: IC50): > 0.1 µM

NC(=O)CCc1c[nH]c2c(F)cccc12
IC50 ([1]; read-out: IC50): 0.271 µM | IC50 ([3]; read-out: IC50): 0.064 µM

CCN(CCCc1c[nH]c2ccc(F)cc12)S(C)(=O)=O
IC50 ([1]; read-out: IC50): 0.037 µM | Ki ([2]; read-out: Ki): 0.012 µM | Ratio [4]: 0.3

NCCCCc1c[nH]c2ccc(C(=O)O)cc12
IC50 [1]: Not Active | Ki ([2]; hek293): Not Active | IC50 [3]: Not Active

NC(=O)CCCCc1c[nH]c2ccc(F)cc12
IC50 ([1]; read-out: IC50): 0.039 µM | IC50 ([3]; read-out: IC50): 0.043 µM

Fc1ccc2[nH]cc(CCCNCc3ccccc3)c2c1
IC50 ([1]; read-out: IC50): 0.013 µM | Ki ([2]; read-out: Ki): 0.053 µM | Ratio [4]: 4.1 | IC50 ([3]; read-out: IC50): 0.03 µM

N[C@@H](Cc1ccc(O)cc1)C(=O)O [TYROSINE]
IC50 [1]: Not Active

NCCc1c[nH]c2ccccc12 [TRYPTAMINE]
IC50 ([1]; read-out: IC50): 0.77 µM

NCCSCCc1c[nH]c2ccc(F)cc12
Ki ([2]; read-out: Ki): 0.0023 µM | Ratio [4]: 0.6

NCCc1c[nH]c2c(F)cccc12
IC50 ([1]; read-out: IC50): 0.029 µM | Ki ([2]; read-out: Ki): 0.029 µM | Ratio [4]: 1 | IC50 ([3]; read-out: IC50): 0.028 µM

NCCCc1c[nH]c2c(F)cccc12
IC50 ([1]; read-out: IC50): 0.024 µM | Ki ([2]; read-out: Ki): 0.024 µM | Ratio [4]: 1 | IC50 ([3]; read-out: IC50): 0.026 µM

CCSCCCc1c[nH]c2ccc(F)cc12
IC50 ([1]; read-out: IC50): > 0.1 µM | Ki ([2]; hek293): Not Active | IC50 ([3]; read-out: IC50): > 0.1 µM

OCCNCCCc1c[nH]c2ccc(F)cc12
IC50 ([1]; read-out: IC50): 0.01 µM | Ki ([2]; read-out: Ki): 0.062 µM | Ratio [4]: 6.2 | IC50 ([3]; read-out: IC50): 0.043 µM
